From PubChem BioAssay
HIV Rev-RRE inh – HIV Rev-RRE protein-RNA interaction inhibition | 97,000 compounds, 0.79% hits | Rev peptide-RRE RNA binding, FRET | AID 704 | P05866 | inhibition, % at 8 µM;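 active = inhibition above the screen-wide mean plus 3 SD, cut at about 35% in these data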
Target sequence (P05866 whole entry, looked up): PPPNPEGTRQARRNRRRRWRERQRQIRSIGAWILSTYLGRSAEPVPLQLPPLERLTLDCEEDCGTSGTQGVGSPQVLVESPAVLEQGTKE
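System: Cy5-labelled duplex RRE RNA binding fluorescein-labelled HIV Rev peptide; Signal: fluorescein-to-Cy5 FRET, 480 nm excitation; Also added: labelled Rev peptide; Compound: one concentration, 8 µM nominal; Buffer or medium: HEPES pH 7.5 salt buffer with EDTA; Read-out: % inhibition of FRET ratio versus controls; Schedule: 5 min preincubation and 15 min binding, 25 °C.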
CYP2C9 activ – increases human cytochrome P450 2C9 activity | recombinant CYP2C9, luciferin-H conversion, luminescence; hits give high values; factor 1 = untreated enzyme, 0 = blocked | P11712 | activation factor at 5 µM | 96,000 compounds, 1.4% hits;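 active = activation factor of 2 or more for CYP2C9 at a 5 µM dose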
Target sequence (P11712 whole entry, looked up): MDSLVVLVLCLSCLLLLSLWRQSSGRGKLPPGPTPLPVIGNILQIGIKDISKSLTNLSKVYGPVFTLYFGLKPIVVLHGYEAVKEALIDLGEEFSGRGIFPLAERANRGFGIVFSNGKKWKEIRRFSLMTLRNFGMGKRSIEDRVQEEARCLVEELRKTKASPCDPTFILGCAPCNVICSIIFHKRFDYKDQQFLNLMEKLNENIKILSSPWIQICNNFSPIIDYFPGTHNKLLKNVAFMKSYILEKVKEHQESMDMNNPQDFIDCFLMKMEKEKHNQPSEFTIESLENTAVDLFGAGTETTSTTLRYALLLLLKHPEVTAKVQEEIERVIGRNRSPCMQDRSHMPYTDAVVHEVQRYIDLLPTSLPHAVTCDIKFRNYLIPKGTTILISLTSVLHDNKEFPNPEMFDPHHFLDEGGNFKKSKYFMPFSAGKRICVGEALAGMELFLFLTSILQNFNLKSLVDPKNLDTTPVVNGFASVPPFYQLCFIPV
Cav32 inh – inhibitors of human Cav3.2 T-type calcium channel | B-score at 10 µM | 100,000 compounds, 4% hits | Cav3.2-expressing cells, Fluo-4 calcium fluorescence FDSS; hits give low values | O95180;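 active = single-dose well whose peak fluorescence ratio is a statistical outlier from its plate by either plate-standardised score or position-corrected B-score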
CYP2C19 act – cytochrome P450 2C19 (human) activation; activation factor at 5 µM; recombinant CYP2C19, luciferin-H EGE luminescence; hits give high values; 0 = fully inhibited enzyme, 1 = untreated enzyme; P33261; AID 1025; 96,000 tested, under 10 active;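 active = activation factor of at least 2 at 5 µM in the primary screen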
CYP2C9 inh – human CYP2C9 inhibition; P11712; CYP2C9 Supersomes, luciferin-H conversion, luminescence; 96,000 compounds, 20% hits; inhibition, % at 5 µM;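 active = blocking of liver enzyme CYP2C9 beyond about 50% at 5 µM, limit read from the data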
CYP2C19 inh – blocks human cytochrome P450 2C19; P33261; CYP2C19 Supersomes, luciferin-H EGE luminescence, 30 min; inhibition, % at 5 µM; 96,000 compounds, 21% hits; AID 778;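 active = CYP2C19 inhibition above a set limit at 5 µM in the primary screen, cut at about 50% in these data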
Of the large screens only hits and unclear results are named; the others gave an inactive call; [ ] = remark or other dose. Hits are enriched below; roughly 27% of the tested compounds scored in any of these assays.

O=C(CSCc1nc2ccccc2[nH]1)Nc1ccccc1	none
OCCN(Cc1ccccc1)CC1CC2C=CC1C2 (stereo unspecified)	none
COc1ccc(-c2nc3ccc(N4CCCC4)cc3c(=O)[nH]2)cc1OC	none (no result: Cav32 inh)
CCOC(=O)c1sc2nc(CC(=O)OC)nc(NCc3ccc(Cl)cc3)c2c1C	none
Cc1ccc(C)c(N2CCN(C(c3ccncc3)c3nnnn3Cc3ccccc3)CC2)c1 (stereo unspecified)	CYP2C9 inh 93.0, CYP2C19 inh 96.7
CCN(CC)c1ncnc2ccc(Br)cc12	none
COC(=O)NCC(c1cccnc1)N1CCOCC1 (stereo unspecified)	none (no result: CYP2C9 activ, CYP2C19 act, CYP2C9 inh, CYP2C19 inh)
CCOC(=O)CCNC(C(=O)OCC)c1ccccc1 (stereo unspecified)	none
CCn1c(SCC(=O)Nc2ccc3c(c2)OCO3)nc2c1c(=O)n(C)c(=O)n2C	none
Cc1cc(/C=N\NC(=O)CC(=O)NC2CCCCC2)c(C)n1-c1ccc(Cl)c(Cl)c1	none
Cn1c(Cn2c(=O)sc3ccccc32)nnc1SCC(=O)Nc1ccc2c(c1)OCO2	none (no result: HIV Rev-RRE inh, CYP2C9 activ, CYP2C19 act, CYP2C9 inh, CYP2C19 inh)
Cc1ccc(NC(=O)CN(C)C(=O)CSc2nncn2C)cc1	none
O=C(NCc1cccnc1)c1cccc2c1C(=O)N(Cc1cccnc1)C2	CYP2C19 inh 76.1
COc1cccc(C(=O)CSc2nnnn2C)c1	CYP2C19 inh 71.8
CS(=O)(=O)N1CCN(CC2CC3C=CC2C3)CC1 (stereo unspecified)	none
COC(=O)c1c(C)n(-c2ccc(C)cc2)c2ccc(O)cc12	CYP2C19 inh 53.0
CSc1nsc(SCC(=O)Nc2ccc3c(c2)OCCO3)n1	CYP2C9 inh 82.1, CYP2C19 inh 88.5 (no result: Cav32 inh)
CN(C)[C@@H](CO)c1nnc([C@H](Cc2ccc(O)cc2)NC(=O)C2CCNCC2)o1	none (no result: HIV Rev-RRE inh, CYP2C9 activ, CYP2C19 act, CYP2C9 inh, CYP2C19 inh)
CSC1=C(C#N)C(c2ccccc2Cl)C(C(C)=O)=C(C)N1 (stereo unspecified)	none (no result: CYP2C9 activ, CYP2C19 act, CYP2C9 inh, CYP2C19 inh)
COc1ccc(NC(=O)C23CCC(C2)C(C)(C)C3=O)cc1 (stereo unspecified)	none
Cc1ccc(SCc2nc3ccccc3n2CC(=O)Nc2ccccc2)cc1	CYP2C9 inh 84.3, CYP2C19 inh 56.9
Clc1ccc(-c2nc(-c3ccccn3)no2)cc1Cl	none
CCOc1ccc(S(=O)(=O)Nc2cc(Cl)ccc2O)cc1	CYP2C9 inh 100, CYP2C19 inh 100
O=C(CN1C(=O)NC2(CCCCCC2)C1=O)N1CCC(Cc2ccccc2)CC1	Cav32 inh 4.28 (no result: CYP2C9 activ, CYP2C19 act, CYP2C9 inh, CYP2C19 inh)
CCn1c(SCc2nc3ccccc3[nH]2)nnc1-c1ccccc1OC	CYP2C9 inh 70.1, CYP2C19 inh 100.4
CN1CCN(C(c2cccc(C(F)(F)F)c2)c2nnnn2Cc2ccccc2)CC1 (stereo unspecified)	CYP2C19 inh 51.8 (no result: HIV Rev-RRE inh)
Cn1c(=O)c2c(nc(NCc3ccc4c(c3)OCO4)n2Cc2ccccc2F)n(C)c1=O	none
COc1ccc(Cl)cc1NC(=O)c1ccoc1C	CYP2C9 activ 2.6
COc1cnc(SCC(=O)O)[nH]c1=O	none
CCCCN(CC)c1nc(-c2ccncc2)nc2ccccc12	CYP2C9 inh 94, CYP2C19 inh 96
CCCN=C(C)c1c(-c2ccccc2)[nH]n(-c2nc3ccccc3s2)c1=O	none
CCCCn1c(Oc2ccc(C(=O)OC)cc2)nc2c1c(=O)n(C)c(=O)n2C	none (no result: HIV Rev-RRE inh)
COc1ccc2c3c(cccc13)N(C)N=C2C	CYP2C9 inh 63, CYP2C19 inh 74 (no result: Cav32 inh)
COc1ccccc1N(CN1CCCC1=O)C(=O)COc1ccccc1	none
CC(C)(C)Nc1ncnc2c1cnn2-c1ccccc1	CYP2C9 inh 63.0 (no result: HIV Rev-RRE inh)
Cc1ccc(S(=O)(=O)Nc2c(C)n(C)n(-c3ccccc3)c2=O)cc1C(=O)NCc1ccccn1	none
COC(=O)c1ccc(C23CC4(C2)[C@H](CN(CC2CCCCC2)[C@@H]4c2ccccc2)C3c2ccccc2)cc1 (stereo partly specified)	none (no result: HIV Rev-RRE inh, CYP2C9 activ, CYP2C19 act, CYP2C9 inh, CYP2C19 inh)
COc1ccc(/C=C/C(=O)c2c(O)cc(C)oc2=O)c(OC)c1	HIV Rev-RRE inh 89.5[fluorescence artefact?]
O=S(=O)(Nc1ccc2c(c1)OCCO2)c1ccc(F)cc1	CYP2C9 inh 69, CYP2C19 inh 88
CCC(CC)NC(=O)c1cc2c(C)nn(Cc3ccccc3Cl)c2s1	CYP2C9 inh 71
COc1ccc(CNC(=O)CS(=O)Cc2nc(-c3ccccc3C)oc2C)cc1 (stereo unspecified)	CYP2C9 inh 75, CYP2C19 inh 91
COC(=O)c1ccccc1NC(=O)C1CCN(C(=O)c2ccc(OC)cc2)CC1	CYP2C19 inh 50
O=C(NC1CCCCC1)c1cccc(Cn2cc(Cl)cn2)c1	none
CCOc1c(Br)cc(C2NS(=O)(=O)N=C3CCCCCN32)cc1OC (stereo unspecified)	CYP2C9 inh 65.6, CYP2C19 inh 67.8
Cn1ncc(Cl)c1C(=O)N1CCc2ccccc21	none
Cc1ccc(-c2nc(CS(=O)CC(=O)NCc3ccccc3)c(C)o2)cc1 (stereo unspecified)	none
COc1cc(C(=O)N2CCCC(c3nc(-c4cccs4)no3)C2)cc(OC)c1OC (stereo unspecified)	CYP2C19 inh 55.5
O=C(CN1CCN(c2ccc(Cl)cc2)CC1)Nc1ccc(F)cc1	Cav32 inh -4.5
CCOC(=O)C1=C(C)Nc2nc(SCC)[nH]c(=O)c2C1c1ccncc1 (stereo unspecified)	CYP2C9 inh 64, CYP2C19 inh 84 (no result: Cav32 inh)
CCCCCCSC1=C(C#N)C(=O)NC2(CCCCC2)S1	none (no result: CYP2C9 activ, CYP2C19 act, CYP2C9 inh, CYP2C19 inh)
COc1ccc(S(=O)(=O)CCC(=O)N2c3ccccc3CC2C)cc1 (stereo unspecified)	CYP2C9 activ 2 (no result: HIV Rev-RRE inh)
Cc1ccc(-c2nnc(SCC(=O)NCC3CCCO3)n2C)cc1 (stereo unspecified)	none
CCCCOc1ccc(-c2nc(-c3cccnc3)no2)cc1	none (no result: HIV Rev-RRE inh)
Cc1cc2cc(C(c3nnnn3Cc3ccccc3)N3CCc4ccccc43)c(=O)[nH]c2cc1C (stereo unspecified)	CYP2C9 inh 67.6 (no result: Cav32 inh)
Cc1c(C(=O)O)nn(-c2ccccc2)c(=O)c1C#N	none
CS(=O)(=O)N(CC(=O)Nc1cccc(F)c1)c1cccc([N+](=O)[O-])c1	CYP2C9 inh 61
O=C(CCc1ccc(S(=O)(=O)N2CCOCC2)cc1)OCc1nc2ccccc2s1	none
COC(=O)C1=C(C)NC(=O)/C1=C\c1cc(C)n(-c2cccc(C)c2)c1C	CYP2C9 inh 84, CYP2C19 inh 79
COC(=O)CSc1nnc(-c2ccc(S(=O)(=O)N3CCC(C)CC3)cc2)o1	none
O=C(c1ccccc1)c1cccc(NC(=O)c2ccc(Br)o2)c1	Cav32 inh -3.7, CYP2C9 inh 95, CYP2C19 inh 64
Cc1sc2ncnc(Sc3nnnn3-c3ccccc3)c2c1C	CYP2C19 inh 56
